# Data taken from PubChem BioAssay.
# Activity calls are given as the source filed them. Cut-off read from the data, not from the text of the source, unless noted: active = inhibition above about 30%; inactive = the rest.
# Assays:
# [1] = Her2 expression decrease, cell viability multiplex – SKBR3 breast tumor cells, AlphaScreen, ATP viability, primary screen (AID 461;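 active = Her2 level under about 52% in both replicate screens, with viability over 70% of control, limit read from the data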;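 for Her2 level: lower value means less Her2 protein in the cells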;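 for viability: percent of carrier control wells set as 100% viability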); conditions: SKBR3 Her2 protein level, 18-24 h, measured here: SKBR3 viability, ATP luminescence, at 10 µM
# [2] = biological target: Receptor tyrosine-protein kinase erbB-2 (Homo sapiens) (UniProt P04626); test: as above; conditions: 18-24 h, at 10 µM, stronger effect = lower value
# [3] = reduced viability of SK-BR-3 breast cancer cells – cell-based, 24 h, human, pilot screen (AID 572;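 active = viability at or below 10% of carrier control in both of two separate runs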;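 note: compound exposure lasted between 18 and 24 h rather than exactly 24 h; 100% = carrier-treated control wells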); conditions: SK-BR-3 viability, CellTiter-Glo luminescence, at 10 µM, stronger effect = lower value
# [4] = HUVEC growth inhibition – cell-based, human, primary screen (AID 575;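 active = viability at or below 30% in both replicate assays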;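 note: 100% = median of untreated cell wells with 0.1% DMSO on each plate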); conditions: HUVEC proliferation, CellTiter-Glo luminescence, 72 h; at 10 µM; stronger effect = lower value
# Method in brief: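 system = HUVEC primary cells | amount = 1250 cells/well | buffer or medium = supplemented EBM, 2% fetal bovine serum | dosing = single-point 10 µM, DMSO 0.1% final | times = 72 h compound incubation | detection = CTG luminescence | read-out = % viability relative to median vehicle-well signal on each plate | control set = vehicle and MePR control wells | format = collagen-coated 384-well format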
# [5] = H69AR cell proliferation blockers – human, duplicate replicates, primary screen (AID 580;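 active = viability at or under a set limit in both replicates, limit being median viability minus 3 SD, cut at about 48% in these data, passing the limit was not always enough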;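 note: 100% = mean luminescence of untreated wells and 0% = no signal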); conditions: H69AR lung tumor cells viability, ATP luminescence, 72 h; at 10 µM; stronger effect = lower value
# [6] = MRP1 drug-resistance reversers in H69AR cells – cell-based, doxorubicin co-treatment, pilot screen (AID 601;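 active = viability loss from added drug above about 55%, and viability with drug at most 40%, in both replicates, limit read from the data, passing the limit was not always enough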); conditions: CellTiter-Glo, 72 h, at 10 µM; for differential viability (reversal): stronger effect = higher value
# [7] = yeast transport mutant growth inhibition pilot in 384-well plates, post-Golgi transport modulator project (AID 636; in the data active = inhibition above about 31%); conditions: absorbance 615 nm, about 18 h, stronger effect = higher value
# [8] = growth suppression of yeast trafficking mutant, preliminary HTS, modulators of trafficking downstream of Golgi apparatus project, 1536-format plate, OD 615 nm (AID 637); conditions: yeast transport mutant growth, absorbance 615 nm, 18 h; stronger effect = higher value
# [9] = H69AR cells + 2 uM doxorubicin, measured here: viability with 2 uM doxorubicin, stronger effect = lower value
# [10] = H69AR cells, compound alone cytotoxicity
# Sequence of Receptor tyrosine-protein kinase erbB-2 (Homo sapiens) (P04626 whole entry, looked up): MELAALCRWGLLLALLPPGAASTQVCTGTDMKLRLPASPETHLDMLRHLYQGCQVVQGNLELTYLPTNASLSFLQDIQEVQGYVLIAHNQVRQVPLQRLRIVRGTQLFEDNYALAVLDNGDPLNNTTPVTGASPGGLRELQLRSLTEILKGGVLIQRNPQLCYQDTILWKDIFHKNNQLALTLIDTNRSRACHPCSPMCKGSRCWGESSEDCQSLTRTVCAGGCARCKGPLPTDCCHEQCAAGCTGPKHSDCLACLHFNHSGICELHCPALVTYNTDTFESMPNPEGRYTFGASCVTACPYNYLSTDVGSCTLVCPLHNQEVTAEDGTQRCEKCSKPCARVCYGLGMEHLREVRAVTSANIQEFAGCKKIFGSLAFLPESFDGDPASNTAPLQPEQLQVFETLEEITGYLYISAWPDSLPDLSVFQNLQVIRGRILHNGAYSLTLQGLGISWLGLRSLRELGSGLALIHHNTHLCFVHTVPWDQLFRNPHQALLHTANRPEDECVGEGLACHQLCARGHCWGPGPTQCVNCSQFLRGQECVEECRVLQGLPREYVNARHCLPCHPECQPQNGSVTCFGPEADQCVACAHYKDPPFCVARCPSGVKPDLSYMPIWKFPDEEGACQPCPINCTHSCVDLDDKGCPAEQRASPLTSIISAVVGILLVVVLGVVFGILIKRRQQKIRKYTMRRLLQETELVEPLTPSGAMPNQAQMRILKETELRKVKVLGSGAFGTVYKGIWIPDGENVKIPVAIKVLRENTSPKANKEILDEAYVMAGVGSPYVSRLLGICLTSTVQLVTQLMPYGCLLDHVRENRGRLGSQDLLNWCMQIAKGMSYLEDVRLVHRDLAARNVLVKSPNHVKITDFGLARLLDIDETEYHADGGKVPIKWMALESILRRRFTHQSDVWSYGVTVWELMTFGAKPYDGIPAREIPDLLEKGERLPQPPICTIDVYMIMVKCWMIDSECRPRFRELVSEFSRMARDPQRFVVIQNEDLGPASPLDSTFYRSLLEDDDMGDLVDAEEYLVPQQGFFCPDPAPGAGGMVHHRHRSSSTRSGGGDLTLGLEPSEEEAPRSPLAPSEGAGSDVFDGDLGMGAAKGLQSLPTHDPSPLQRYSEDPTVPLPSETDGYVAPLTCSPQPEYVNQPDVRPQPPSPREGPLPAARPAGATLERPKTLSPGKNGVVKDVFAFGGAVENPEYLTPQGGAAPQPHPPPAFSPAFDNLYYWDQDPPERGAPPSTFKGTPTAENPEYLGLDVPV
Compound,viability [1] [%],Her2 level [2],viability [3],viability [4],viability [5],differential viability (reversal) ([6]; H69AR cells + 2 uM doxorubicin),"viability [6, 9] [%]","viability [6, 10] [%]",inhibition [7],inhibition [8]
CN(C(=O)c1ccc(S(=O)(=O)NC2CCCC2)cc1)C1CCCCC1,101,87% (inactive),101% (inactive),103% (inactive),102% (inactive),9.82% (inactive),92.3,102,-3.38% (inactive),-7.54% (inactive)
O=C(CSc1nnc(C2COc3ccccc3O2)o1)N1CCCc2ccccc21 (stereo not given),85.5,78% (inactive),85.5% (inactive),60.9% (inactive),92.3% (inactive),-3.22% (inactive),95.5,92.3,-5.26% (inactive),-4% (inactive)
O=C(NCC(c1cccnc1)N1CCN(c2ccc(F)cc2)CC1)OCc1ccccc1 (stereo not given),101,66% (inactive),101% (inactive),85% (inactive),91.8% (inactive),-3.13% (inactive),95,91.8,-2.57% (inactive),32.9% (active)
O=S(=O)(NCC1CCCO1)c1ccc(S(=O)(=O)N2CCc3ccccc3C2)cc1 (stereo not given),90,93.5% (inactive),90% (inactive),94.9% (inactive),94.8% (inactive),5.08% (inactive),89.8,94.8,0.26% (inactive),2.42% (inactive)
Cn1c(=O)c2c(-c3ccncc3)c3c(nc2n(C)c1=O)-c1ccccc1C3=O,94,104% (inactive),94% (inactive),98.4% (inactive),95% (inactive),2.95% (inactive),92,95,-1.6% (inactive),9.37% (inactive)
CCn1c(C(=O)N2CCCC(C(=O)O)C2)cc2sccc21 (stereo not given),103,98.5% (inactive),103% (inactive),101% (inactive),93.8% (inactive),6.41% (inactive),87.4,93.8,0.53% (inactive),-1.15% (inactive)
O=C(Nc1cccc(F)c1)N1CC=C(n2c(=O)[nH]c3ccccc32)CC1,111,86.5% (inactive),111% (inactive),93.4% (inactive),81.9% (inactive),5.16% (inactive),76.7,81.9,-4.21% (inactive),0.91% (inactive)
Cc1ccc(CNC(=O)C2CC(=O)OC23CCCC3)c(C)c1 (stereo not given),86,100% (inactive),86% (inactive),96.5% (inactive),106% (inactive),12.3% (inactive),94.1,106,-5.89% (inactive),3.17% (inactive)
CC(C)COC(=O)C(C#N)c1nc2ccccc2nc1N1CCN(Cc2ccccc2)CC1 (stereo not given),76,85.5% (inactive),76% (inactive),64.7% (inactive),74.7% (inactive),-5.91% (inactive),80.6,74.7,-4.53% (inactive),14.3% (inactive)
COc1cccc(-n2c(CNc3ccc(F)cc3)nnc2SCC(N)=O)c1,115,82.5% (inactive),115% (inactive),101% (inactive),90.4% (inactive),8.77% (inactive),81.6,90.4,-4.67% (inactive),0.97% (inactive)
Cc1cc(C)nc(N2CCC(C(=O)Nc3ccc4c(c3)CCC4)CC2)n1,81.5,85% (inactive),81.5% (inactive),54.9% (inactive),103% (inactive),7.34% (inactive),96,103,-4.74% (inactive),-2.67% (inactive)
COCCn1c(CN2CCN(c3ccccc3F)CC2)nc2c1c(=O)n(C)c(=O)n2C,105,138% (inactive),105% (inactive),84.5% (inactive),95.8% (inactive),0.255% (inactive),95.6,95.8,-1.2% (inactive),1.5% (inactive)
Cc1ccc(S(=O)(=O)N2CCN(C(=O)CN3CCOCC3)C2C(C)C)cc1 (stereo not given),99.5,102% (inactive),99.5% (inactive),102% (inactive),104% (inactive),9.15% (inactive),94.5,104,-2.86% (inactive),-2.54% (inactive)
Cc1cc(C(=O)Cn2cncn2)c(C)n1CCc1ccc(F)cc1,64,80% (inactive),64% (inactive),105% (inactive),89.2% (inactive),-5.71% (inactive),95,89.2,-5.41% (inactive),3.11% (inactive)
O=C(CSc1nnc(-c2cnccn2)n1Cc1ccco1)c1ccc(Cl)cc1,90,81% (inactive),90% (inactive),105% (inactive),80.7% (inactive),-2.83% (inactive),83.5,80.7,-0.78% (inactive),6.5% (inactive)
Cc1cc(C)c2c(n1)nn1c(NCCCN3CCOCC3)cc(C)nc21,106,79% (inactive),106% (inactive),98.8% (inactive),97.7% (inactive),7.13% (inactive),90.6,97.7,-5.54% (inactive),2.38% (inactive)
CC1Cc2ccccc2N1C(=O)CSc1nc2ccccc2n1CC(=O)N1CCOCC1 (stereo not given),97,91% (inactive),97% (inactive),94% (inactive),97.8% (inactive),7% (inactive),90.8,97.8,-6.13% (inactive),3.77% (inactive)
Cc1cccc2cc(C#N)c(NCCNC(=O)NC3CCCCC3)nc12,97.5,84.5% (inactive),97.5% (inactive),48.3% (inactive),75.1% (inactive),-7.59% (inactive),82.7,75.1,-2.37% (inactive),-3.45% (inactive)
CCN(C(=O)CN1CCN(c2ccccc2OC)CC1)c1c(N)n(Cc2ccccc2)c(=O)[nH]c1=O,113,102% (inactive),113% (inactive),98.7% (inactive),100% (inactive),9.64% (inactive),90.8,100,-8% (inactive),-0.16% (inactive)
COc1ccc(C(O)Cn2c(=N)n(CCCN(C)C)c3ccccc32)cc1 (stereo not given),78.5,102% (inactive),78.5% (inactive),90.3% (inactive),97.5% (inactive),6.39% (inactive),91.1,97.5,-0.26% (inactive),-6.51% (inactive)
O=c1/c(=C/c2ccco2)sc2nc(-c3ccccc3Br)nn12,97,89.5% (inactive),97% (inactive),99.8% (inactive),92.4% (inactive),4.5% (inactive),87.9,92.4,-6.8% (inactive),1.64% (inactive)
CC1c2nc3ccccc3n2C(CC(=O)NCc2ccccn2)C(=O)N1Cc1ccccc1 (stereo not given),110,72% (inactive),110% (inactive),96.3% (inactive),92.8% (inactive),7.24% (inactive),85.5,92.8,-1.58% (inactive),1.59% (inactive)
COc1ccc2ccccc2c1CN1CCCC(CO)C1 (stereo not given),92.5,85.5% (inactive),92.5% (inactive),92.9% (inactive),82% (inactive),1.51% (inactive),80.5,82,-1.82% (inactive),0.82% (inactive)
COc1ccccc1C1/C(=C(/O)c2ccccc2)C(=O)C(=O)N1CC(C)C (stereo not given),104,89.5% (inactive),104% (inactive),81.4% (inactive),82.1% (inactive),-2.33% (inactive),84.4,82.1,-2.47% (inactive),5.24% (inactive)
O=C(CSc1ncnc2ccccc12)N1CCN(c2ccccc2)CC1,102,92.5% (inactive),102% (inactive),94.1% (inactive),82.7% (inactive),4.57% (inactive),78.1,82.7,-1.05% (inactive),-8.73% (inactive)
Cc1ccc2nc(SC(C)C(=O)N3CCCC3)[nH]c2c1 (stereo not given),87.5,108% (inactive),87.5% (inactive),91.4% (inactive),97.6% (inactive),6.04% (inactive),91.6,97.6,-0.92% (inactive),-6.35% (inactive)
O=C(NCC1COc2ccccc2O1)c1ccc(NC(=O)c2ccco2)cc1 (stereo not given),85.5,83% (inactive),85.5% (inactive),105% (inactive),99.1% (inactive),6.69% (inactive),92.4,99.1,0% (inactive),-2.33% (inactive)
COc1ccc(-c2cn3cc(C)ccc3n2)cc1OC,108,88% (inactive),108% (inactive),91.5% (inactive),63.7% (inactive),0.63% (inactive),63.1,63.7,-5.26% (inactive),-1.64% (inactive)
CCn1c(SCC(=O)c2ccc(Cl)cc2)nnc1-c1ccoc1C,118,104% (inactive),118% (inactive),98.2% (inactive),93.6% (inactive),4% (inactive),89.6,93.6,-2.84% (inactive),-0.98% (inactive)
